This is an account of results in ChEMBL document CHEMBL1649395, “Synthesis and antibacterial activity of novel ketolides with 11,12-sulfur contained aryl alkyl side chains” (2011).

Common to all, as to type: functional
Experiment [1] has as its system Streptococcus pyogenes. Put plainly: Antibacterial activity against erythromycin-resistant Streptococcus pyogenes 03-233 by broth microdilution method. An outline of the steps:
(§1)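 Clinical isolates were supplied by China's Ministry of Health National Antimicrobial Resistance Investigation Net (MOHNARIN). Activity was reported as minimum inhibitory concentration (MIC), determined by broth microdilution following NCCLS recommendations.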
(Broth dilution looks for growth in wells or tubes with falling amounts of substance.)

Experiment [2] has as its system Staphylococcus epidermidis. The experiment is described as follows: Antibacterial activity against methicillin-resistant Staphylococcus epidermidis 07R066 by broth microdilution method. An outline of the steps:
as §1

Experiment [3] deals with Streptococcus pneumoniae. Put plainly: Antibacterial activity against erythromycin-resistant Streptococcus pneumoniae 07P390 by broth microdilution method. An outline of the steps: as §1
Experiment [4] concerns Staphylococcus aureus. Put plainly: Antibacterial activity against methicillin-susceptible Staphylococcus aureus ANS46 by broth microdilution method. An outline of the steps: (§2)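 Strains were ATCC reference strains or clinical isolates from China's national antimicrobial resistance surveillance network (MOHNARIN). In vitro activity was measured by broth microdilution following NCCLS recommendations. Results are reported as minimum inhibitory concentration (MIC) in mg/L.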

Experiment [5] deals with Streptococcus pneumoniae. Put plainly: Antibacterial activity against erythromycin-susceptible Streptococcus pneumoniae ATCC 49619 by broth microdilution method. An outline of the steps: as §2
For experiment [6], the system named is Streptococcus pneumoniae. Put plainly: Antibacterial activity against erythromycin-susceptible Streptococcus pneumoniae 07H252 by broth microdilution method. An outline of the steps: as §2
The subject of experiment [7] is Haemophilus influenzae. Put plainly: Antibacterial activity against erythromycin-susceptible Haemophilus influenzae ATCC 49247 by broth microdilution method. An outline of the steps: as §2
Experiment [8] deals with Haemophilus influenzae. The experiment is described as follows: Antibacterial activity against erythromycin-susceptible Haemophilus influenzae 07O114 by broth microdilution method. An outline of the steps:
as §2

Experiment [9] relates to Haemophilus influenzae. The experiment is described as follows: Antibacterial activity against erythromycin-susceptible Haemophilus influenzae 07O339 by broth microdilution method. An outline of the steps: as §2
Experiment [10] relates to Staphylococcus epidermidis. Put plainly: Antibacterial activity against methicillin-susceptible Staphylococcus epidermidis 07T202 by broth microdilution method. An outline of the steps:
as §2

Experiment [11] relates to Haemophilus influenzae. Put plainly: Antibacterial activity against erythromycin-susceptible Haemophilus influenzae 07O394 by broth microdilution method. An outline of the steps: as §2
Experiment [12] concerns Streptococcus pyogenes. The experiment is described as follows: Antibacterial activity against erythromycin-susceptible Streptococcus pyogenes 07U084 by broth microdilution method. An outline of the steps:
as §2

Experiment [13] relates to Streptococcus pneumoniae. The experiment is described as follows: Antibacterial activity against erythromycin-resistant Streptococcus pneumoniae 07D201 by broth microdilution method. An outline of the steps: as §1
The subject of experiment [14] is Staphylococcus aureus. The experiment is described as follows: Antibacterial activity against methicillin-susceptible Staphylococcus aureus ATCC 29213 by broth microdilution method. An outline of the steps: as §2
In experiment [15] the test system is Streptococcus pyogenes. The experiment is described as follows: Antibacterial activity against erythromycin-resistant Streptococcus pyogenes 01-533 by broth microdilution method. An outline of the steps: as §1
Experiment [16] concerns Staphylococcus epidermidis. Put plainly: Antibacterial activity against methicillin-resistant Staphylococcus epidermidis 07A066 by broth microdilution method. An outline of the steps: as §1
Experiment [17] concerns Staphylococcus epidermidis. Put plainly: Antibacterial activity against methicillin-susceptible Staphylococcus epidermidis 07C134 by broth microdilution method. An outline of the steps:
as §1

Experiment [18] concerns Streptococcus pyogenes. The experiment is described as follows: Antibacterial activity against erythromycin-susceptible Streptococcus pyogenes 07U086 by broth microdilution method. An outline of the steps:
as §2

Converted amounts (≈) assume the structure as drawn. A value given as a limit tells only on which side of the number the result lay.

Take `CC[C@H]1OC(=O)[C@H](C)C(=O)[C@H](C)[C@@H](O[C@@H]2O[C@H](C)C[C@H](N(C)C)[C@H]2O)[C@@](C)(OC)C[C@@H](C)C(=O)[C@H](C)[C@H]2N(CCCSc3nc(-c4cccnc4)c[nH]3)C(=O)O[C@]12C`: the MIC against Streptococcus pyogenes [1] was 1 µg/mL (≈ 1.2 µM); in experiment [2], 0.125 µg/mL (≈ 0.151 µM); in the experiment on Streptococcus pneumoniae [3] it was 0.031 µg/mL (≈ 0.0373 µM); in the experiment on Staphylococcus aureus [4] it was greater than 32 µg/mL; with Streptococcus pneumoniae [5], 0.062 µg/mL (≈ 0.0747 µM); with Streptococcus pneumoniae [6], 0.25 µg/mL (≈ 0.301 µM). The MIC was 2 µg/mL (≈ 2.41 µM) in the experiment with Haemophilus influenzae [7]; 2 µg/mL (≈ 2.41 µM) in the experiment with Haemophilus influenzae [8]; 2 µg/mL (≈ 2.41 µM) with Haemophilus influenzae [9]; 32 µg/mL (≈ 38.6 µM) in experiment [10]; 2 µg/mL (≈ 2.41 µM) against Haemophilus influenzae [11]; 0.031 µg/mL (≈ 0.0373 µM) against Streptococcus pyogenes [12]. For the same compound, the MIC in the experiment on Streptococcus pneumoniae [13] was 4 µg/mL (≈ 4.82 µM); with Staphylococcus aureus [14], 0.125 µg/mL (≈ 0.151 µM); in the experiment on Streptococcus pyogenes [15], 0.125 µg/mL (≈ 0.151 µM); in experiment [16], 0.125 µg/mL (≈ 0.151 µM); in experiment [17], 0.125 µg/mL (≈ 0.151 µM); in the experiment with Streptococcus pyogenes [18], 0.031 µg/mL (≈ 0.0373 µM).

Turning to `CC[C@H]1OC(=O)[C@H](C)C(=O)[C@H](C)[C@@H](O[C@@H]2O[C@H](C)C[C@H](N(C)C)[C@H]2O)[C@@](C)(OC)C[C@@H](C)C(=O)/C(C)=C/[C@]1(C)OC(=O)NCCCSc1ncnc2[nH]ncc12`, the MIC is greater than 16 µg/mL against Streptococcus pyogenes [1]; 0.5 µg/mL (≈ 0.621 µM) in experiment [2]; 16 µg/mL (≈ 19.9 µM) in the experiment on Streptococcus pneumoniae [3]; greater than 16 µg/mL against Staphylococcus aureus [4]; 0.5 µg/mL (≈ 0.621 µM) against Streptococcus pneumoniae [5]; 8 µg/mL (≈ 9.94 µM) against Streptococcus pneumoniae [6]. Besides, the MIC against Haemophilus influenzae [7] is greater than 16 µg/mL; with Haemophilus influenzae [8], greater than 16 µg/mL; against Haemophilus influenzae [9] it was greater than 16 µg/mL; in experiment [10] it was greater than 16 µg/mL; in the experiment with Haemophilus influenzae [11], greater than 16 µg/mL; in the experiment on Streptococcus pyogenes [12] it was 0.25 µg/mL (≈ 0.311 µM). Further, the MIC against Streptococcus pneumoniae [13] was greater than 16 µg/mL; against Staphylococcus aureus [14], 0.5 µg/mL (≈ 0.621 µM); against Streptococcus pyogenes [15], 8 µg/mL (≈ 9.94 µM); in experiment [16] it was 0.5 µg/mL (≈ 0.621 µM); in [17] it was 0.5 µg/mL (≈ 0.621 µM); with Streptococcus pyogenes [18], 0.25 µg/mL (≈ 0.311 µM).
